The source of these data is ChEMBL document CHEMBL6109036, “Azo derivatives of monoterpenes as anti-Helicobacter pylori agents: from synthesis to structure-based target investigation” (RSC Med Chem, 2025).

≈ marks a conversion by molar mass, not a printed value.

The nature of data set [1]: Cytotoxicity against SV40-immortalized non-tumorigenic human GES1 cells assessed as cell viability measured after 24 hrs by Alamar blue assay. Type of data set: toxicity, cell-based. The method in brief:
(§1)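 GES-1 cells grown in RPMI with 10% FCS, glutamine, pen/strep and 10 mM HEPES at 37 °C, 5% CO2. Exposed to increasing concentrations for 24, 48 or 72 h. Alamar blue then added for 4 h at 37 °C and read at 540 and 630 nm. Percent reduction relative to untreated cells (100%).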

Data set [2] in a line: Cytotoxicity against human HIEC-6 cells assessed as cell viability measured after 24 hrs by MTT assay.
Data set [3] can be described thus: Cytotoxicity against SV40-immortalized non-tumorigenic human GES1 cells assessed as cell viability measured after 48 hrs by Alamar blue assay. Type of data set: toxicity, cell-based. The procedure, abridged: as §1
Data set [4] has as its system Helicobacter pylori. The data set can be described thus: Anti-bacterial activity against Helicobacter pylori Clinical isolate 23 measured after 72 hrs incubation by modified broth dilution method. Type of data set: functional.
The test system of data set [5] is Pseudomonas aeruginosa. The data set can be described thus: Anti-bacterial activity against non-lactose fermenting Pseudomonas aeruginosa ATCC 27853 measured after 24 hrs incubation by modified broth dilution method. The note with it: ATCC 27853, 24 h.
Data set [6] in a line: Cytotoxicity against SV40-immortalized non-tumorigenic human GES1 cells assessed as cell viability measured after 72 hrs by Alamar blue assay. Type of data set: toxicity, cell-based. The procedure, abridged: as §1
Data set [7] relates to Escherichia coli. Description: Anti-bacterial activity against lactose fermenting Escherichia coli ATCC 25922 measured after 24 hrs incubation by modified broth dilution method. Particulars: ATCC 25922, 24 h.
Data set [8] can be described thus: Cytotoxicity against human HIEC-6 cells assessed as cell viability measured after 72 hrs by MTT assay.
Data set [9] concerns Helicobacter pylori. The data set can be described thus: Anti-bacterial activity against Helicobacter pylori measured after 72 hrs incubation by modified broth dilution method. In kind it is functional.
The subject of data set [10] is Helicobacter pylori. The data set can be described thus: Anti-bacterial activity against Helicobacter pylori Clinical isolate F4 measured after 72 hrs incubation by modified broth dilution method. Type of data set: functional.
For data set [11], the system named is Escherichia coli. The data set can be described thus: Bactericidal against lactose fermenting Escherichia coli ATCC 25922 measured after 24 hrs of incubation by broth microdilution method. Particulars: ATCC 25922, 24 h, read-out: MBC99.9.
Data set [12] deals with Pseudomonas aeruginosa. The data set can be described thus: Bactericidal against non-lactose fermenting Pseudomonas aeruginosa ATCC 27853 measured after 24 hrs of incubation by broth microdilution method. The note with it: ATCC 27853, 24 h, read-out: MBC99.9.
Data set [13] has as its system Helicobacter pylori. The data set can be described thus: Bactericidal against Helicobacter pylori measured after 72 hrs of incubation under microaerophilic conditions by modified broth dilution method. Type of data set: functional. The method in brief:
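Wells with no visible growth in the MIC assay spotted (10 μL) onto Skirrow agar. Plates incubated 72 h at 37 °C, microaerophilic, 100% humidity. Triplicate, on at least three different days.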

Data set [14] can be described thus: Cytotoxicity against human HIEC-6 cells assessed as cell viability measured after 48 hrs by MTT assay.
The test system of data set [15] is Helicobacter pylori. The data set can be described thus: Anti-bacterial activity against Helicobacter pylori NCTC 11637 measured after 72 hrs incubation by modified broth dilution method. Type of data set: functional.
In data set [16] the test system is Helicobacter pylori. Description: Bactericidal activity against Helicobacter pylori NCTC 11637 measured after 72 hrs of incubation under microaerophilic conditions by modified broth dilution method. Type of data set: functional. Particulars: read-out: MBC99.9. The procedure, abridged: (§2)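 H. pylori (NCTC 11637, F1, 23, F4). Wells with no visible growth in the MIC assay spotted (10 μL) onto Skirrow agar. Plates incubated 72 h at 37 °C, microaerophilic, 100% humidity. MBC = concentration killing 99.9% of the initial inoculum. Triplicate, on at least three different days.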

Data set [17] concerns Staphylococcus aureus. Description: Bactericidal against Gram-positive Staphylococcus aureus ATCC 29213 measured after 24 hrs of incubation by broth microdilution method. Particulars: ATCC 29213, 24 h, read-out: MBC99.9.
In data set [18] the test system is Helicobacter pylori. Description: Bactericidal activity against Helicobacter pylori Clinical isolate F1 measured after 72 hrs of incubation under microaerophilic conditions by modified broth dilution method. Type of data set: functional. The note with it: read-out: MBC99.9. The procedure, abridged:
as §2

Data set [19] has as its system Staphylococcus aureus. Description: Anti-bacterial activity against Gram-positive Staphylococcus aureus ATCC 29213 measured after 24 hrs incubation by modified broth dilution method. The note with it: ATCC 29213, 24 h.
Data set [20] concerns Helicobacter pylori. The data set can be described thus: Bactericidal activity against Helicobacter pylori Clinical isolate 23 measured after 72 hrs of incubation under microaerophilic conditions by modified broth dilution method. The note with it: read-out: MBC99.9. Type of data set: functional. The method in brief:
as §2

For data set [21], the system named is Helicobacter pylori. Description: Bactericidal against Helicobacter pylori Clinical isolate F4 measured after 72 hrs of incubation under microaerophilic conditions by modified broth dilution method. In kind it is functional. The note with it: read-out: MBC99.9. The method in brief: as §2
Data set [22] deals with Helicobacter pylori. Description: Anti-bacterial activity against Helicobacter pylori Clinical isolate F1 measured after 72 hrs incubation by modified broth dilution method. In kind it is functional.

For `Cc1ccc(C(C)C)c(/N=N/c2ccc([N+](=O)[O-])cc2)c1O`, the IC50 at 24 h in data set [1] is 15 µg/mL (≈ 50.1 µM); in data set [2] it was 15.1 µg/mL (≈ 50.3 µM). Further, the IC50 at 48 h in data set [3] stood at 12.1 µg/mL (≈ 40.4 µM); in [14], 13.4 µg/mL (≈ 44.7 µM). Also, the MIC in data set [4] was 2 µg/mL (≈ 6.68 µM); in data set [5], over 128 µg/mL; in data set [7] it was over 128 µg/mL; in data set [10], 4 µg/mL (≈ 13.4 µM); in data set [15] it was 2 µg/mL (≈ 6.68 µM); in [19], 2 µg/mL (≈ 6.68 µM). The same compound returned a minimal inhibitory concentration (MIC) in data set [22] of 2 µg/mL (≈ 6.68 µM). Also, the half-maximal inhibitory concentration (IC50) at 72 h is 12 µg/mL (≈ 40.2 µM) in data set [6] and 13.3 µg/mL (≈ 44.3 µM) in data set [8]. In [9], this compound came in with an MIC50 of 2 µg/mL (≈ 6.68 µM). This compound also had an MIC90 in [9] of 4 µg/mL (≈ 13.4 µM). The MBC in data set [11] was over 128 µg/mL; in [12] it was over 128 µg/mL; in data set [16] it was 2 µg/mL (≈ 6.68 µM); in [17] it was 32 µg/mL (≈ 107 µM); in [18] it was 4 µg/mL (≈ 13.4 µM); in data set [20], 2 µg/mL (≈ 6.68 µM). In addition, the MBC in data set [21] is 4 µg/mL (≈ 13.4 µM). The MBC90 in data set [13] was determined as 4 µg/mL (≈ 13.4 µM).
In the case of `Cc1cc(O)c(C(C)C)cc1/N=N/c1ccc([N+](=O)[O-])cc1`, the IC50 at 24 h in data set [1] came out at 12.1 µg/mL (≈ 40.4 µM); in [2] it was 13.6 µg/mL (≈ 45.4 µM). Further, the MIC is 2 µg/mL (≈ 6.68 µM) in data set [4]; over 128 µg/mL in data set [5]; over 128 µg/mL in data set [7]; 4 µg/mL (≈ 13.4 µM) in data set [10]; 2 µg/mL (≈ 6.68 µM) in data set [15]; 2 µg/mL (≈ 6.68 µM) in [19]. The MIC in [22] amounted to 2 µg/mL (≈ 6.68 µM). In addition, the IC50 at 72 h in data set [6] came to 8.44 µg/mL (≈ 28.2 µM); in [8], 7.61 µg/mL (≈ 25.4 µM). In data set [9], this compound returned an MIC50 of 2 µg/mL (≈ 6.68 µM). The same compound had an MIC90 in data set [9] of 4 µg/mL (≈ 13.4 µM). Further, the MBC is over 128 µg/mL in data set [11]; over 128 µg/mL in [12]; 2 µg/mL (≈ 6.68 µM) in [16]; 32 µg/mL (≈ 107 µM) in data set [17]; 2 µg/mL (≈ 6.68 µM) in data set [18]; 2 µg/mL (≈ 6.68 µM) in data set [20]. Besides, the MBC in [21] stood at 4 µg/mL (≈ 13.4 µM). In [13], this compound came in with an MBC90 of 4 µg/mL (≈ 13.4 µM). In data set [14], the IC50 at 48 h was 7.61 µg/mL (≈ 25.4 µM).
